High-throughput results: PubChem BioAssay, several laboratories
Compounds with a hit are over-represented: about 5.7% of the library has one in this group of screens.
SKKanGAS inh = S. pyogenes SKKanGAS growth inhibitors in kanamycin, primary screen, streptokinase expression inhibitor project, SKKanGAS strain, BacTiter-Glo luminescence. 6 h. inhibition, % at 7.5 µM. actives 1.3% (n = 300,000). AID 1662, 2009;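 active = mean replicate score, as percent of positive control median, at least 50; inconclusive = mean below 50 but one replicate at or above 50; inactive = mean and every replicate below 50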;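 also: strain carries kanamycin resistance gene driven by streptokinase promoter and grows in 40 µg/ml kanamycin; loss of luminescence reflects streptokinase promoter inhibition or plain growth inhibition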
Calb FLC = C. albicans growth inhibition with fluconazole, primary screen, CaCi-2 strain, Alamar Blue fluorescence | C. albicans CaCi-2 (fluconazole-resistant clinical isolate) + fluconazole, 48 h | growth inhibition, % (test concentration not listed) | actives 0.57% (n = 300,000);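 active = growth inhibition above about 58% in most replicates, limit read from the data, passing the limit was not always enough; inconclusive = exactly half the replicates above a set limit; inactive = most replicates below a set limit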;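 also: all wells also contain fluconazole at 8 µg/ml as a sub-toxic cotreatment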
Beta apoptosis = inhibitors of cytokine-induced beta cell apoptosis, primary screen, luminescence; protection from apoptosis, % (no concentration beside the values); INS-1E cytokine-induced death, ATP luminescence, 48 h; percent of positive-control rescue, neutral wells zero; AID 435005, 2010; actives 0.8% (n = 300,000);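 active = Every replicate reaches about 75%, or at least half do and their mean reaches it too, limit read from the data; inconclusive = At least half of replicates reach the limit but their mean does not; inactive = Under half of replicates reach the limit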;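 also: higher means more ATP so stronger rescue from cytokine killing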
CSC inhib = cancer stem cell viability inhibitors, primary screen, luminescence | cancer stem cell-like cells viability | inhibition, % at 7.5 µM | actives 1.1% (n = 300,000) | AID 2717, 2010; in the data active = inhibition above about 75%; inconclusive = no clear call, values can overlap the other calls; tested in HMLE shEcad cells
T cruzi inh = inhibitors of intracellular T. cruzi growth, primary screen, luminescence, NIH3T3 host cells | T. cruzi beta-gal in NIH3T3, 90 h | inhibition, % (test concentration not listed) | actives 1.4% (n = 300,000) | AID 1885, 2009;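 active = mean inhibition across valid replicates above about 55%, limit read from the data; inconclusive = mean below that limit but half or more replicates reach it; inactive = mean below it, under half of replicates reach it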;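 also: signal also drops with host cell toxicity which is not excluded here; higher percent means less beta-gal luminescence so fewer parasites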
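Material: NIH/3T3 host cells with β-galactosidase reporter T. cruzi; Input: 5,000 host fibroblasts per well; Medium: DMEM, 2% fetal bovine serum; Compound: 50 nL DMSO compound solution per well; Schedule: 3 h host attachment, then at least 90 h co-culture; Detection: luminescent β-galactosidase signal after 60 min lysis.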
Mdm2-MdmX inh = inhibitors of human Mdm2-MdmX association, primary screen, cell-based, luminescence, split luciferase, SaOS-2, uHTS; inhibition, % at 8 µM; AID 485346, 2010; Protein Mdm4 (Homo sapiens) + E3 ubiquitin-protein ligase Mdm2 (Homo sapiens), …; SaOS-2 split-luciferase Mdm2/MdmX complementation; actives 3% (n = 330,000);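 active = inhibition of at least 50% at 8 µM in the primary screen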
Target sequence (O15151 whole entry, looked up): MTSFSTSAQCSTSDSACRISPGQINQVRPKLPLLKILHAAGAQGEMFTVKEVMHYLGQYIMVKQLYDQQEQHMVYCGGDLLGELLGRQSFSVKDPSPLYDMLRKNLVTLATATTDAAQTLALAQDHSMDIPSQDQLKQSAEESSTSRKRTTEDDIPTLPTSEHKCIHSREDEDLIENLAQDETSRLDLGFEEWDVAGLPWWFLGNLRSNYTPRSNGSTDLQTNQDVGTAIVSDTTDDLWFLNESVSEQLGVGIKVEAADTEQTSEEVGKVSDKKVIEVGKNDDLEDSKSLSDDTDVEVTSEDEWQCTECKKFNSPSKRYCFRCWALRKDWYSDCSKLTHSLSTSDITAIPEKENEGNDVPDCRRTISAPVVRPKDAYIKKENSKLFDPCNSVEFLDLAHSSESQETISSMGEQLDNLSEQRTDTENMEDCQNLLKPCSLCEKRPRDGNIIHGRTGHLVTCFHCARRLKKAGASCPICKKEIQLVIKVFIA
Target sequence (Q00987 whole entry, looked up): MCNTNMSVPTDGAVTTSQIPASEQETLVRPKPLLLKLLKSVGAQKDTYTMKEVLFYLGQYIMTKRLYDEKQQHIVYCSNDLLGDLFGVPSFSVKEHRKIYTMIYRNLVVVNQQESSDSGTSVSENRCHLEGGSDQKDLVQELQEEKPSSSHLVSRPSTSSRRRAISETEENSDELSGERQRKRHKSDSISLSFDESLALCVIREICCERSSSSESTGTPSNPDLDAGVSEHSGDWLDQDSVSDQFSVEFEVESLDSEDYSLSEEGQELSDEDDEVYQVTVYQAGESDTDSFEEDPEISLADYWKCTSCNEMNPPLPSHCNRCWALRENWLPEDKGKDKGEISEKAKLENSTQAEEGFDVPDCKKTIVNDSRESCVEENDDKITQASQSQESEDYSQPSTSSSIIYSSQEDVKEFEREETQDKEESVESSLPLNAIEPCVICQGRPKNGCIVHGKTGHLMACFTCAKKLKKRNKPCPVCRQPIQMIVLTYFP
Mdm2-MdmX conf = Mdm2-MdmX complex disruptors, retested hits, confirmation, luminescence, single concentration. AID 489028, 2010. shares compounds with Mdm2-MdmX inh. actives 55% (n = 10,000). Mdm2-MdmX binding, luminescent assay. inhibition, % at 8 µM; in the data active = inhibition above about 40%
Full FLuc ctr = full-length luciferase signal inhibition, confirmation, counter-screen for Mdm2/MdmX interaction inhibitor project, cell-based, single concentration, SaOS-2; shares compounds with Mdm2-MdmX inh; SaOS-2 full-length luciferase counterscreen, luminescence; inhibition, % at 8 µM; actives 77% (n = 6,200); AID 504607, 2011;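 active = mean inhibition at 8 µM reaching about 37%, which flags the compound as non-specific, limit read from the data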;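 also: p53-null SaOS-2 cells with luciferase driven by a doxycycline-inducible promoter; compound on cells about two nights before reading with doxycycline added after day one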
Hits are given with their value; i = inactive; ? = inconclusive; nt = not tested or not shown.

SMILES	SKKanGAS inh	Calb FLC	Beta apoptosis	CSC inhib	T cruzi inh	Mdm2-MdmX inh	Mdm2-MdmX conf	Full FLuc ctr
COc1ccc2c(c1OC)C(=O)OC2Nc1nc(-c2ccc([N+](=O)[O-])cc2)cs1 (configuration not stated)	i	i	i	i	i	i	nt	nt
CC(OC(=O)CCC1CCCCC1)C(=O)Nc1ccc(S(N)(=O)=O)cc1 (configuration not stated)	i	i	i	i	i	i	nt	nt
Cn1cc(C(=O)N/N=C/c2c(O)ccc3ccccc23)ccc1=O	i	i	93	94	i	79	72	i
COc1cc(OC)c(C(=O)O/N=C(\N)c2ccccn2)cc1OC	i	i	i	i	i	i	nt	nt
COc1ccc(-c2csc(NC3OC(=O)c4c3ccc(OC)c4OC)n2)cc1OC (configuration not stated)	i	i	i	i	i	78	62	70
COc1ccc(OC)c(NC(=O)C2CCN(c3cc(-c4ccccc4)nc4ncnn34)CC2)c1	i	i	nt	nt	i	i	nt	nt
CCOC(=O)c1c(NC(=O)COc2ccccc2C#N)sc2c1CC(C)(C)NC2(C)C	i	i	i	i	i	51	i	nt
Cc1cc(OCC(=O)Nc2ccccc2C)no1	nt	nt	i	i	nt	i	nt	nt
CCCCCc1cc(=O)oc2c(C(CCN(CC)CC)c3ccc(OC)cc3)c(OC)cc(OC)c12 (configuration not stated)	i	i	98	i	i	100	i	51
COc1ccc(/C=C2\SC(=S)N(CCCC(=O)N3CCCCC3CCO)C2=O)cc1 (configuration not stated)	i	i	i	i	i	64	i	nt
O=C(CC1C[C@H](C(=O)N2CCCCC2)[C@@]2(CCc3ccccc3)c3[nH]c4ccccc4c3CCN2C1=O)NCc1ccco1 (some centres not stated)	nt	nt	i	nt	nt	51.6	i	nt
COc1cccc(-c2nc(-c3ccccn3)no2)c1	i	i	nt	i	i	54.5	i	57.4
O=C(N/N=C/c1ccccn1)c1cc(-c2ccccc2)nc2ccccc12	i	i	i	i	i	71	i	nt
CCCCn1c(CCC)nc([N+](=O)[O-])c1Sc1ccc(Cl)cn1	i	i	i	i	i	63	i	nt
COc1ccc(-c2csc(N=C(N)N)n2)cc1	i	i	i	i	i	i	nt	nt
O=C(CNC(=O)c1ccc(Br)o1)NC1CCCCC1	i	i	nt	i	i	i	nt	nt
CCOCCCn1c(SCC(=O)Nc2cc(C(C)(C)C)nn2-c2ccccc2)nc2ccccc2c1=O	i	i	i	i	i	54	i	nt
COC(=O)CSC1=C(C#N)C(c2ccccc2F)CC(=O)N1 (configuration not stated)	i	i	i	i	i	i	nt	nt
CN(C(=O)COC(=O)CNC(=O)c1sc2ccccc2c1Cl)C1CCS(=O)(=O)C1 (configuration not stated)	nt	nt	i	i	nt	i	nt	nt
CS(=O)(=O)N(CC(=O)N1CCCCCC1)c1cc(Cl)ccc1Cl	i	i	i	i	i	i	nt	nt
COCCN1CCN(c2cc(-c3ccccc3)nc3cc(-c4cccc(F)c4)nn23)CC1	i	i	i	i	i	51	i	nt
COc1cc(OC)c2c(-c3cccc(-c4ccc(N(C)C)cc4)c3)cc(=O)oc2c1	nt	nt	nt	nt	nt	67.4	56.2	103.0
CC(OC(=O)c1ccccc1)C(=O)NCc1ccco1 (configuration not stated)	nt	nt	i	i	nt	i	nt	nt
CC(C)OC(=O)c1cc2c(ccn2C)n1CC(=O)N(Cc1ccccc1)c1ccccc1	i	i	i	i	i	86.3	53.8	64.8
O=C(Nc1ccc(Cl)cc1)Nc1nnc(SCc2ccc(Cl)cc2)s1	i	i	i	i	i	i	nt	nt
SMILES	SKKanGAS inh	Calb FLC	Beta apoptosis	CSC inhib	T cruzi inh	Mdm2-MdmX inh	Mdm2-MdmX conf	Full FLuc ctr
N/C(=N\OC(=O)c1ccc(Cl)c([N+](=O)[O-])c1)c1ccccn1	i	i	i	i	i	67	46	91
CCC(CC)N1CCN(Cc2nc3ccc([N+](=O)[O-])cc3c(=O)n2-c2ccccc2F)CC1	i	i	i	i	i	i	nt	nt
CCc1ccc(OCC(=O)NC2CCCCC2)c(Br)c1	i	i	i	i	i	i	nt	nt
C[C@H](CO)N1C[C@H](C)[C@H](CN(C)Cc2ccccc2)Oc2ccc(NC(=O)Nc3ccc(F)cc3)cc2C1=O	nt	nt	i	i	nt	65	i	nt
CCOCCN1CCN(c2c(CC)c(C)nc3cc(-c4cc(OC)cc(OC)c4)nn23)CC1	i	i	i	i	i	i	nt	nt
C(=N\Nc1nc2ccccc2[nH]1)/c1cccc2nccnc12	i	i	i	i	i	73.8	64.9	i
CN(C)c1ccc(N2C(=NC(=O)CC3CCCCC3)SC3CS(=O)(=O)CC32)cc1 (configuration not stated)	i	i	i	i	i	i	nt	nt
Cc1ccc2nc(NNC(=O)c3ccc(S(=O)(=O)N4CCc5ccccc5C4)cc3)sc2c1	79.4	i	98.4	102.3	71.0	74.2	87.5	63.4
CC[C@@H](C)[C@H](NC(=O)OC(C)(C)C)c1nnc(S(=O)(=O)Cc2cc(C)ccc2C)o1	52	i	i	i	i	82	66	i
CC1CCN(C(=O)CN2C(=O)c3ccccc3S2(=O)=O)CC1	i	i	nt	i	i	54	i	nt
CN(CCNC(=O)c1cn(C)c2ccc(S(=O)(=O)N(C)C)cc2c1=O)CCc1ccccc1	i	i	i	i	i	i	nt	nt
CN(Cc1ccccc1)c1ncnc2ccc(Br)cc12	i	i	i	i	i	57	49	39
Cc1ccc2[nH]cc(CCNS(=O)(=O)c3ccc(F)cc3)c2c1	i	i	nt	nt	i	i	nt	nt
Cc1ccc(NC(=O)COc2ccc(/C=C3/SC(=Nc4ccccc4)N(Cc4cccnc4)C3=O)cc2)cc1	i	i	i	i	i	51	i	nt
COc1ccc(CCn2c(C3CCCCC3)nc3c(c(=O)c4ccccc4n3C)c2=O)cc1OC	i	i	i	i	nt	i	nt	nt
COc1cc(OC)cc(-c2c(-c3ccc(F)cc3)c3cc(-c4ccc(SC)cc4)ccc3n2C)c1	nt	nt	i	nt	nt	53.2	i	nt
Cc1cccc2c1-c1sc(C(=O)NCCCN3CCCC(C)C3)cc1CO2 (configuration not stated)	i	i	i	i	i	67	49	59
